{
  "source": "ChEMBL document CHEMBL3351398",
  "about": "“Discovery of a Potent and Selective DGAT1 Inhibitor with a Piperidinyl-oxy-cyclohexanecarboxylic Acid Moiety” (ACS Med Chem Lett, 2014)",
  "key": {"[1]": {"experiment": "Unbound fraction in mouse plasma", "assay_type": "ADME, cell-free"}, "[2]": {"experiment": "Volume of distribution at steady state in Sprague-Dawley rat at 1 mg/kg, iv or 2 mg/kg, po", "assay_type": "ADME, organism-based", "conditions": "in vivo, read-out: Vdss", "outline": "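Sprague–Dawley rats were dosed as a solution in EtOH/PEG400/water (10:50:40), 1 mg/kg iv and 2 mg/kg po. Pharmacokinetic parameters were derived from these dosings.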"}, "[3]": {"experiment": "Drug level in plasma of C57BL/6 mouse at 10 mg/kg, po after 3 hrs", "assay_type": "ADME, organism-based", "parameters": "dose 10 mg/kg, route oral", "outline": "(§1)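 Tissue distribution in C57BL/6 mice. A single oral dose of 10 mg/kg was given as a solution in EtOH/PEG400/water (10:50:40). Parent and its cis isomer were both measured, in μM, in plasma, liver, small intestine, adipose fat and skin at 3 h and 24 h.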"}, "[4]": {"experiment": "Oral bioavailability in Sprague-Dawley rat at 2 mg/kg", "assay_type": "ADME, organism-based", "conditions": "in vivo"}, "[5]": {"experiment": "Drug level in small intestine of C57BL/6 mouse at 10 mg/kg, po after 24 hrs", "assay_type": "ADME, organism-based", "parameters": "dose 10 mg/kg, route oral", "conditions": "read-out: Drug uptake", "outline": "as §1"}, "[6]": {"experiment": "Plasma concentration in Sprague-Dawley rat at 3 mg/kg, po dosed 2 hrs before lipid challenge and measured at 4 hrs by lipid tolerance test", "assay_type": "ADME, organism-based", "parameters": "dose 3 mg/kg, route oral", "outline": "(§2)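 Rat lipid tolerance test at oral doses of 1 and 3 mpk. Reduction of lipid excursion was normalized to a reference DGAT1 inhibitor given at 10 mpk, set as 100%. Plasma drug levels were the parent and its cis isomer combined, measured 4 h after oral dosing.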"}, "[7]": {"experiment": "AUC in Beagle dog at 4 mg/kg, po", "assay_type": "ADME, organism-based, Canis lupus familiaris", "parameters": "dose 4 mg/kg, route oral", "conditions": "plasma", "outline": "(§3)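 Single-dose pharmacokinetics. Beagle dogs were dosed at 1 mg/kg iv as a solution in 30% captisol (pH 8) and at 4 mg/kg po in 0.5 methylcellulose.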"}, "[8]": {"experiment": "Oral bioavailability in Beagle dog at 4 mg/kg", "assay_type": "ADME, organism-based, Canis lupus familiaris", "conditions": "in vivo", "outline": "as §3"}, "[9]": {"experiment": "Drug level in adipose fat of C57BL/6 mouse assessed as cis-4-((1-(5-(5-(trifluoromethyl)-1H-benzo[d]imidazol-2-yl)pyridin-2-yl)piperidin-4-yl)oxy)cyclohexanecarboxylic acid level at 10 mg/kg, po after 24 hrs", "assay_type": "ADME, organism-based, Adipose tissue", "parameters": "dose 10 mg/kg, route oral", "conditions": "in vivo, read-out: Drug uptake", "outline": "as §1"}, "[10]": {"experiment": "Half life in Beagle dog at 1 mg/kg, iv or 4 mg/kg, po", "assay_type": "ADME, organism-based, Canis lupus familiaris", "conditions": "in vivo", "outline": "as §3"}, "[11]": {"experiment": "Drug level in adipose fat of C57BL/6 mouse at 10 mg/kg, po after 24 hrs", "assay_type": "ADME, organism-based, Adipose tissue", "parameters": "dose 10 mg/kg, route oral", "conditions": "read-out: Drug uptake", "outline": "as §1"}, "[12]": {"experiment": "Unbound fraction in human plasma", "assay_type": "ADME, cell-free"}, "Salmonella typhimurium": {"system": "Salmonella typhimurium", "experiment": "Induction of mutagenicity in Salmonella typhimurium TA100 assessed as increase in number of revertants in absence of metabolic activation", "assay_type": "toxicity, organism-based", "conditions": "salmonella enterica subsp. enterica serovar typhimurium", "outline": "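Microbial reverse-mutation (Ames) test in strains TA1535, TA98 and TA100, with and without metabolic activation. The concentration range was 30 to 5000 μg/plate. A positive call required a 2-fold or greater increase in revertants relative to the solvent control.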"}, "[13]": {"experiment": "Drug level in skin of C57BL/6 mouse at 10 mg/kg, po after 24 hrs", "assay_type": "ADME, organism-based, Zone of skin", "parameters": "dose 10 mg/kg, route oral", "conditions": "read-out: Drug uptake", "outline": "as §1"}, "[14]": {"experiment": "Plasma concentration in Sprague-Dawley rat at 1 mg/kg, po dosed 2 hrs before lipid challenge and measured at 4 hrs by lipid tolerance test", "assay_type": "ADME, organism-based", "parameters": "dose 1 mg/kg, route oral", "outline": "as §2"}, "[15]": {"molecular_target": "T1, Sterol O-acyltransferase 1 (Homo sapiens, UniProt P35610)", "T1 sequence (P35610 whole entry)": "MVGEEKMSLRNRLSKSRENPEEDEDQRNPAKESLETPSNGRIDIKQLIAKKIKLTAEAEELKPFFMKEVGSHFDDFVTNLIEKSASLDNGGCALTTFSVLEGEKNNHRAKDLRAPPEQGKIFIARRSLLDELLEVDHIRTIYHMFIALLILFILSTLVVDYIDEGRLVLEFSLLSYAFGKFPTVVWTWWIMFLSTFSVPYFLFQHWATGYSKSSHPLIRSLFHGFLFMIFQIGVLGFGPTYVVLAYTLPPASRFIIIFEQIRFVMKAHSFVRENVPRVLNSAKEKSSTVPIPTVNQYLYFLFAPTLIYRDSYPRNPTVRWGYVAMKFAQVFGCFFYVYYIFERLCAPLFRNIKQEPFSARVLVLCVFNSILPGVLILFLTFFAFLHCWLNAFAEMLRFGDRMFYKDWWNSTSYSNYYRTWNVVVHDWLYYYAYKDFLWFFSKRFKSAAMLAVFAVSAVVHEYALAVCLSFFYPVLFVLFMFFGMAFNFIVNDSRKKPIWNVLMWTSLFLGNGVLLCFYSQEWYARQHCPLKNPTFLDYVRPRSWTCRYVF", "experiment": "Inhibition of human ACAT1"}, "Liver": {"system": "Liver", "experiment": "Drug level in liver of C57BL/6 mouse assessed as cis-4-((1-(5-(5-(trifluoromethyl)-1H-benzo[d]imidazol-2-yl)pyridin-2-yl)piperidin-4-yl)oxy)cyclohexanecarboxylic acid level at 10 mg/kg, po after 3 hrs", "assay_type": "ADME, organism-based", "parameters": "dose 10 mg/kg, route oral", "conditions": "in vivo, read-out: Drug uptake", "outline": "as §1"}, "Rattus norvegicus [16]": {"system": "Rattus norvegicus", "experiment": "AUC in Sprague-Dawley rat assessed as cis-4-((1-(5-(5-(trifluoromethyl)-1H-benzo[d]imidazol-2-yl)pyridin-2-yl)piperidin-4-yl)oxy)cyclohexanecarboxylic acid rat at 2 mg/kg, po", "assay_type": "ADME, organism-based, Plasma", "parameters": "dose 2 mg/kg, route oral", "conditions": "in vivo"}, "Rattus norvegicus [17]": {"system": "Rattus norvegicus", "experiment": "Inhibition of plasma triglyceride accumulation in Sprague-Dawley rat at 1 mg/kg, po dosed 2 hrs before lipid challenge and measured at 18 hrs by lipid tolerance test", "assay_type": "functional", "outline": "as §2"}, "[18]": {"experiment": "Solubility in PBS buffer at pH 7", "assay_type": "physicochemical", "outline": "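High-throughput solubility test in PBS buffer at pH 2 and at pH 7. Free form and salt forms (TFA, formate, ammonium) were tested separately.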"}, "[19]": {"molecular_target": "Voltage-gated inwardly rectifying potassium channel KCNH2 (Homo sapiens, UniProt Q12809)", "sequence (Q12809 whole entry)": "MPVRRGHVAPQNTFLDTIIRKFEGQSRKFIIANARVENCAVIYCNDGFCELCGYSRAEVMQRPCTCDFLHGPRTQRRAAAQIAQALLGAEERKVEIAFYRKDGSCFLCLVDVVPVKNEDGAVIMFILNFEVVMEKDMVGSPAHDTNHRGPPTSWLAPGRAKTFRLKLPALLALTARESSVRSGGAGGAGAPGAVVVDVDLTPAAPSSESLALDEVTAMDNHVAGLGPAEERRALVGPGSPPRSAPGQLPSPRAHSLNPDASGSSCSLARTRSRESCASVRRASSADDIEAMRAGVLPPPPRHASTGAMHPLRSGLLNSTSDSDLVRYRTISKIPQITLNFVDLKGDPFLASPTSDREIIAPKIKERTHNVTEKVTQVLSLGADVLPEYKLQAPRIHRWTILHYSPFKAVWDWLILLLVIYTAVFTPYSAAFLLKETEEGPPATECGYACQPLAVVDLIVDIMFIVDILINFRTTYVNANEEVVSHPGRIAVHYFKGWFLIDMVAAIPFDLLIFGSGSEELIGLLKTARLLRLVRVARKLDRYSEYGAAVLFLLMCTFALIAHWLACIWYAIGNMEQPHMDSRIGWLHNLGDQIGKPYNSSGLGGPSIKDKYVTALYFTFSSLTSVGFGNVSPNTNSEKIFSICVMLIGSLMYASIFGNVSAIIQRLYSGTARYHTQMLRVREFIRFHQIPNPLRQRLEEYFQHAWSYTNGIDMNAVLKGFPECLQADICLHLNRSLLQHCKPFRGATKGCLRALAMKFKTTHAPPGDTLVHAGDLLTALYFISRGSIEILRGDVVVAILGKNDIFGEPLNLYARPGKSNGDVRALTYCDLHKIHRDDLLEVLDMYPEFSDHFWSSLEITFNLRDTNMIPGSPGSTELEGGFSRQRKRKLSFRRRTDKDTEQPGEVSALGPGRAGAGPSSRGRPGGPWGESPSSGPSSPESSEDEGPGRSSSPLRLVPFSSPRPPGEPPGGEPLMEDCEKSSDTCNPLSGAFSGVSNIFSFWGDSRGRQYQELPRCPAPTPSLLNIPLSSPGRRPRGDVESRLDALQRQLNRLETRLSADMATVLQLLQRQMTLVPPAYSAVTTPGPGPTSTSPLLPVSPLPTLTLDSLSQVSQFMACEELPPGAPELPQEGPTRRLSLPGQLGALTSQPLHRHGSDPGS", "experiment": "Displacement of radiolabeled MK499 from human ERG", "outline": "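hERG off-target activity was measured in a competitive binding assay against radiolabeled MK-499. The value is reported as Ki.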"}, "[20]": {"experiment": "Clearance in Sprague-Dawley rat at 1 mg/kg, iv or 2 mg/kg, po", "assay_type": "ADME, organism-based", "conditions": "in vivo"}, "[21]": {"experiment": "Drug level in skin of C57BL/6 mouse at 10 mg/kg, po after 3 hrs", "assay_type": "ADME, organism-based, Zone of skin", "parameters": "dose 10 mg/kg, route oral", "conditions": "read-out: Drug uptake", "outline": "as §1"}, "Intestine": {"system": "Intestine", "experiment": "Drug level in small intestine of C57BL/6 mouse assessed as cis-4-((1-(5-(5-(trifluoromethyl)-1H-benzo[d]imidazol-2-yl)pyridin-2-yl)piperidin-4-yl)oxy)cyclohexanecarboxylic acid level at 10 mg/kg, po after 24 hrs", "assay_type": "ADME, organism-based", "parameters": "dose 10 mg/kg, route oral", "conditions": "in vivo, read-out: Drug uptake", "outline": "as §1"}, "Adenosine receptor A2a": {"molecular_target": "Adenosine receptor A2a (Homo sapiens, UniProt P29274)", "sequence (P29274 whole entry)": "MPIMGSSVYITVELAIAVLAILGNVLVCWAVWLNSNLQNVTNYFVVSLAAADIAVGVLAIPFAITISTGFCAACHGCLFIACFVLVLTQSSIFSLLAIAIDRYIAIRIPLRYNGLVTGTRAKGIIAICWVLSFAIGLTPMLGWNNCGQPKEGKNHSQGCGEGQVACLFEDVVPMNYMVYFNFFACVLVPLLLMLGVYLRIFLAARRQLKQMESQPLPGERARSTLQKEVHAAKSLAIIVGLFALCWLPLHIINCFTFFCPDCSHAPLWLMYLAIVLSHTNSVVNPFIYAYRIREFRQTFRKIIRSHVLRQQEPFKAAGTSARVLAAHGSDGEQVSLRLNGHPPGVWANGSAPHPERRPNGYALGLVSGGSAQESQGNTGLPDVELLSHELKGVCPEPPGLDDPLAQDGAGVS", "experiment": "Binding affinity to human A2A receptor", "outline": "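Recombinant human A2A receptor was tested in an in-house radioligand competition binding assay. The value is reported as Ki.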"}},
  "data": [
    {"smiles": "O=C(O)[C@H]1CC[C@H](OC2CCN(c3ccc(-c4nc5cc(C(F)(F)F)ccc5[nH]4)cn3)CC2)CC1", "values": [
      {"measurement": "fraction unbound", "setting": "[1]", "result": 0.078},
      {"measurement": "Vd", "setting": "[2]", "result": 0.19, "unit": "L/kg"},
      {"measurement": "concentration at 3 h", "setting": "[3]", "result": 324, "unit": "nM"},
      {"measurement": "bioavailability", "setting": "[4]", "result": 8, "unit": "%"},
      {"measurement": "concentration at 24 h", "setting": "[5]", "result": 711, "unit": "nM"},
      {"measurement": "concentration at 4 h", "setting": "[6]", "result": 58, "unit": "nM"},
      {"measurement": "AUC", "setting": "[7]", "result": 1.94, "unit": "µM·h"},
      {"measurement": "bioavailability", "setting": "[8]", "result": 126, "unit": "%"},
      {"measurement": "concentration", "setting": "[9]", "result": "< 10", "unit": "nM"},
      {"measurement": "half-life", "setting": "[10]", "result": 1.16, "unit": "h"},
      {"measurement": "concentration at 24 h", "setting": "[11]", "result": "< 10", "unit": "nM"},
      {"measurement": "fraction unbound", "setting": "[12]", "result": 0.09},
      {"measurement": "Activity", "setting": "Salmonella typhimurium", "result": "Non-toxic"},
      {"measurement": "concentration at 24 h", "setting": "[13]", "result": 167, "unit": "nM"},
      {"measurement": "concentration at 4 h", "setting": "[14]", "result": 20, "unit": "nM"},
      {"measurement": "IC50", "setting": "[15]", "result": "> 10", "unit": "µM"},
      {"measurement": "concentration", "setting": "Liver", "result": 6910, "unit": "nM"},
      {"measurement": "AUC", "setting": "Rattus norvegicus [16]", "result": 0.97, "unit": "µM·h"},
      {"measurement": "inhibition in vivo at 1 mg/kg", "setting": "Rattus norvegicus [17]", "result": 80, "unit": "%"},
      {"measurement": "solubility", "setting": "[18]", "result": 153, "unit": "µM"},
      {"measurement": "Ki", "setting": "[19]", "result": 10, "unit": "µM"},
      {"measurement": "clearance", "setting": "[20]", "result": 5.82, "unit": "mL/min/kg"},
      {"measurement": "concentration at 3 h", "setting": "[21]", "result": 404, "unit": "nM"},
      {"measurement": "concentration", "setting": "Intestine", "result": 76, "unit": "nM"},
      {"measurement": "Ki", "setting": "Adenosine receptor A2a", "result": 4.6, "unit": "µM"}
    ]}
  ]
}
